Active and inactive are the calls of the source. The calls are words filed in the database; no cut-off is given here.
Key:
[1] = biological target: Histone-lysine N-methyltransferase EZH2 (Homo sapiens) (UniProt Q15910); assay: Inhibition of PRC2 (unknown origin) assessed as reduction in incorporation of [3H]-labeled methyl group into biotinylated substrate using [3H-SAM] at 10 uM incubated for 1 hr by scintillation proximity assay
How it was run: (§1)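 Panel of 33 methyltransferases (22 PKMTs, 3 DNMTs, 8 PRMTs), each tested at 10 and 50 μM compound. Activity was read as ³H-methyl transfer from ³H-SAM in a radiometric assay done as previously described.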

[2] = biological target: T1, Histone-arginine methyltransferase CARM1 (Homo sapiens) (UniProt Q86X55); assay: Inhibition of PRMT4 in human MCF7 cells assessed as reduction in BAF155 asymmetric dimethylation at 0.2 to 20 uM incubated for 2 days; assay type: cell-based
T1 sequence (whole entry): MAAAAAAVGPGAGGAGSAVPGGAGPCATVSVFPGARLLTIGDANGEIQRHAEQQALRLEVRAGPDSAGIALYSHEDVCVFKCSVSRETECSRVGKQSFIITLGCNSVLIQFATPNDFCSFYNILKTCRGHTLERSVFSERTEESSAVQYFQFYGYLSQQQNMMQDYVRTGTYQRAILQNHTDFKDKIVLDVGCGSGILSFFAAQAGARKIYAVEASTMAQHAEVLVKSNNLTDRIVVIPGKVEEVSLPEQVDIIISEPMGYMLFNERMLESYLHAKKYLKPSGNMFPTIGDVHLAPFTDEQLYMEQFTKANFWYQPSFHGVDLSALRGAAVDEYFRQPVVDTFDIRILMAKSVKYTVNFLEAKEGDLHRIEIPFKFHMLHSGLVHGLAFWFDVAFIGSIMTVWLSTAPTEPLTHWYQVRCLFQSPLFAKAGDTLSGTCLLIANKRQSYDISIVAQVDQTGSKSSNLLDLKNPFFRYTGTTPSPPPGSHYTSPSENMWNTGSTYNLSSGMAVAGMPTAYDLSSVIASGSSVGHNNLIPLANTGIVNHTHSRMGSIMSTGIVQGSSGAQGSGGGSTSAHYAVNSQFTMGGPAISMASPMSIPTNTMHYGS

[3] = biological target: Histone-lysine N-methyltransferase KMT5C (Homo sapiens) (UniProt Q86Y97); assay: Inhibition of SUV420H2 (unknown origin) assessed as reduction in incorporation of [3H]-labeled methyl group into biotinylated substrate using [3H-SAM] at 10 uM incubated for 1 hr by scintillation proximity assay
MCF7 = assay: Toxicity in human MCF7 cells assessed as reduction in cell viability up to 20 uM incubated for 3 days by CCK8 assay; assay type: cell-based; conditions: mcf7, 72 h
How it was run: (§2)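 Cells seeded 1×10^4 per well in triplicate, treated after 24 h with serial dilutions from 20 μM for 3 days; CCK-8 (WST-8) added, 4 h at 37 °C, absorbance at 450 nm; mean ± SD of three replicate experiments.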

[4] = biological target: Protein arginine N-methyltransferase 6 (Homo sapiens, UniProt Q96LA8); assay: Covalent binding affinity to human PRMT6 assessed as covalent adduct. formation at 300 uM pre-incubated for 1 hr by mass spectrometry
Chain of Protein arginine N-methyltransferase 6 (Q96LA8 whole entry, looked up): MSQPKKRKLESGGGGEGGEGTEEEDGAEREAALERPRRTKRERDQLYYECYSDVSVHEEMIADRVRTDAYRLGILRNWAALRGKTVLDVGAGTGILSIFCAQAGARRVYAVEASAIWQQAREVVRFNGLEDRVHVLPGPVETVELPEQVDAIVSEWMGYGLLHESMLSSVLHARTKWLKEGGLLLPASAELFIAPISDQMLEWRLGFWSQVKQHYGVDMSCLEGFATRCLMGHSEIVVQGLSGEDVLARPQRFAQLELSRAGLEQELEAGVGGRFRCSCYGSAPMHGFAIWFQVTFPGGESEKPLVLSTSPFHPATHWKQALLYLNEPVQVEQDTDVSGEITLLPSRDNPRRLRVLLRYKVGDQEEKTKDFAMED
How it was run: (§3)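 PRMT protein at 15 μM was incubated 1 h at room temperature with a 20-fold molar excess of inhibitor (300 μM). The reaction was quenched with 0.1% aqueous TFA, separated by HPLC (5–95% acetonitrile in water) and analysed by ESI time-of-flight LC/MS for protein–ligand adduct mass.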

[5] = biological target: Protein arginine N-methyltransferase 1 (Homo sapiens, UniProt Q99873); assay: Inhibition of human PRMT1 using [3H]SAM as donor and [3H]methylated biotin-labeled peptide as substrate by scintillation proximity assay
Chain of Protein arginine N-methyltransferase 1 (Q99873 whole entry): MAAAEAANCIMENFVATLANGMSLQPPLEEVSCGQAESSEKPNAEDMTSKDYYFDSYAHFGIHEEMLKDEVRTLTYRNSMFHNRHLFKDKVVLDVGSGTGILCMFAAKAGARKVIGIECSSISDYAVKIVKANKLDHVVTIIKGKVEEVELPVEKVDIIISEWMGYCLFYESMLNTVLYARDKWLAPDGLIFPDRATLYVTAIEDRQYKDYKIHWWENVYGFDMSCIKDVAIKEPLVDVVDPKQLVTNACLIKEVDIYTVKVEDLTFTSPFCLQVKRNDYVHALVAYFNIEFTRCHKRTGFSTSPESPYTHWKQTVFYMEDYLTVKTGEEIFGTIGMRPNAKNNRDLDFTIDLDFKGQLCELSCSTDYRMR

[6] = biological target: Histone-lysine N-methyltransferase, H3 lysine-36 specific (Homo sapiens) (UniProt Q96L73); assay: Inhibition of NSD1 (unknown origin) at 10 uM using [3H-SAM] and nucleosome as substrate incubated for 1 hr by scintillation proximity assay; how it was run: as §1
Chain of Histone-lysine N-methyltransferase, H3 lysine-36 specific (Homo sapiens) (Q96L73 whole entry): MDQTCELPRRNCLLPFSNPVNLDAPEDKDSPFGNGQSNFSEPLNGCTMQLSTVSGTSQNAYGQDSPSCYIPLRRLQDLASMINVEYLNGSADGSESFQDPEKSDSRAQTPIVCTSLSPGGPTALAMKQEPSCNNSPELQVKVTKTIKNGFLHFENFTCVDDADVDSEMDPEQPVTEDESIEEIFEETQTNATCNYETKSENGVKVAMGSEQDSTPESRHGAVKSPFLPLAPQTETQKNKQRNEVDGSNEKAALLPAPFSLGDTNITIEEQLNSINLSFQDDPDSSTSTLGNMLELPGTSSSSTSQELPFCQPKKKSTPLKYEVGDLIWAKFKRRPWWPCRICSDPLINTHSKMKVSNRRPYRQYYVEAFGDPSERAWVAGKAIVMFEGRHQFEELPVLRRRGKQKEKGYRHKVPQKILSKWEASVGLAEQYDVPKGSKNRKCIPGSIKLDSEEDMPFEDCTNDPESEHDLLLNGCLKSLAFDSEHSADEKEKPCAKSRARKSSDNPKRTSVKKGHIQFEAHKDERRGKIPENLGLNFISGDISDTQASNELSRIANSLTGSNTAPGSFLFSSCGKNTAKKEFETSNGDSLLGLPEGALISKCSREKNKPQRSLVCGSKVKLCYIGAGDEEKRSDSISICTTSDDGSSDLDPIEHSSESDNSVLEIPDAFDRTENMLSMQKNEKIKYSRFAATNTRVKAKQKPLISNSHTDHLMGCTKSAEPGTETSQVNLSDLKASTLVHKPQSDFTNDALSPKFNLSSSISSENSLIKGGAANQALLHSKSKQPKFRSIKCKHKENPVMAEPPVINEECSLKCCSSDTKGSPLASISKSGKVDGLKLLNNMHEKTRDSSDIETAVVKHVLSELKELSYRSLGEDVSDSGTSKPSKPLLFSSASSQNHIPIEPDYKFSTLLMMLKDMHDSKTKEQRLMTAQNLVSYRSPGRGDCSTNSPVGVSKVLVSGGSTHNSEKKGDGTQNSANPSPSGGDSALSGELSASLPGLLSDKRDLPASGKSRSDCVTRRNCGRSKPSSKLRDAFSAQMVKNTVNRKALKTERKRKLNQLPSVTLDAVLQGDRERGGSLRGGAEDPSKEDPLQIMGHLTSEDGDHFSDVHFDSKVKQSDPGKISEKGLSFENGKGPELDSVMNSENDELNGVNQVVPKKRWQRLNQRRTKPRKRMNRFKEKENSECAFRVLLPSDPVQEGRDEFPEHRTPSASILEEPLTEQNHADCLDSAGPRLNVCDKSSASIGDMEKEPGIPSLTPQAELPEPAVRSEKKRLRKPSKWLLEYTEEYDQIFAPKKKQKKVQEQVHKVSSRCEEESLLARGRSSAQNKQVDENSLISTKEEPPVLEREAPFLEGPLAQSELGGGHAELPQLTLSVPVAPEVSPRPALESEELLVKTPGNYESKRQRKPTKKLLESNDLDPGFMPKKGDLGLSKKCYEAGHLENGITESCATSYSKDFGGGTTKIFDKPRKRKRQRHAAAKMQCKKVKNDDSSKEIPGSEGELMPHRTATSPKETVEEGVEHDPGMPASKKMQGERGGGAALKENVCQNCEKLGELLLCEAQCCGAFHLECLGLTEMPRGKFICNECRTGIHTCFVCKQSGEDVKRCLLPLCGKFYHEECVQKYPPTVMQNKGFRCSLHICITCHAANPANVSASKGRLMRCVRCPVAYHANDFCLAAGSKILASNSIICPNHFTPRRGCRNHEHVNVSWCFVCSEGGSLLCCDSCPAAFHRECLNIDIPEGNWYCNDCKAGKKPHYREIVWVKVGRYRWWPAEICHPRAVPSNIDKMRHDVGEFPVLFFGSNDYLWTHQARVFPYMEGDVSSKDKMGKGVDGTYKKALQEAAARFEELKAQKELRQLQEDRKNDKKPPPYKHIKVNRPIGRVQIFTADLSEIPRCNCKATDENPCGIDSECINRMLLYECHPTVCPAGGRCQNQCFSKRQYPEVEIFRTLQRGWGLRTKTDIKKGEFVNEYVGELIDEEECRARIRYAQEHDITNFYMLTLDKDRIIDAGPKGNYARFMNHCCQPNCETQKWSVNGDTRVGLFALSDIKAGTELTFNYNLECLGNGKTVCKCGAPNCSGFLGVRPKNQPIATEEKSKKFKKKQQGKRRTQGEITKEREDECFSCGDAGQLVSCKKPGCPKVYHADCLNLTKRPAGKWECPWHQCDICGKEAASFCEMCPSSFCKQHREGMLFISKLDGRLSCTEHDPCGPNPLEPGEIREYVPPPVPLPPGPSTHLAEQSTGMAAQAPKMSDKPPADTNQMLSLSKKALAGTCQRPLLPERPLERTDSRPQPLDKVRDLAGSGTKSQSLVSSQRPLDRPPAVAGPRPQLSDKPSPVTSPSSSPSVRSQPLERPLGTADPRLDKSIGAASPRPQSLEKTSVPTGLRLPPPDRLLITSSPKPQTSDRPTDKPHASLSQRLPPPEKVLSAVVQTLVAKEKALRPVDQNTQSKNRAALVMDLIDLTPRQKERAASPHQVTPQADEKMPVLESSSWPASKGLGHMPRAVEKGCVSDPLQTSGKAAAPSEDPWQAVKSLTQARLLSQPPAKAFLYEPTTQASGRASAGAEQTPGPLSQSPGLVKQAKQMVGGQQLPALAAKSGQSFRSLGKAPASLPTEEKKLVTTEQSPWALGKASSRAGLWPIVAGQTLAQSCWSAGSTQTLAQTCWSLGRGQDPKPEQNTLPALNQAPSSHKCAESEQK

[7] = biological target: N-lysine methyltransferase SMYD2 (Homo sapiens) (UniProt Q9NRG4); assay: Inhibition of SMYD2 (unknown origin) assessed as reduction in incorporation of [3H]-labeled methyl group into biotinylated substrate using [3H-SAM] at 10 uM incubated for 1 hr by scintillation proximity assay; how it was run: as §1
Chain of N-lysine methyltransferase SMYD2 (Homo sapiens) (Q9NRG4 whole entry): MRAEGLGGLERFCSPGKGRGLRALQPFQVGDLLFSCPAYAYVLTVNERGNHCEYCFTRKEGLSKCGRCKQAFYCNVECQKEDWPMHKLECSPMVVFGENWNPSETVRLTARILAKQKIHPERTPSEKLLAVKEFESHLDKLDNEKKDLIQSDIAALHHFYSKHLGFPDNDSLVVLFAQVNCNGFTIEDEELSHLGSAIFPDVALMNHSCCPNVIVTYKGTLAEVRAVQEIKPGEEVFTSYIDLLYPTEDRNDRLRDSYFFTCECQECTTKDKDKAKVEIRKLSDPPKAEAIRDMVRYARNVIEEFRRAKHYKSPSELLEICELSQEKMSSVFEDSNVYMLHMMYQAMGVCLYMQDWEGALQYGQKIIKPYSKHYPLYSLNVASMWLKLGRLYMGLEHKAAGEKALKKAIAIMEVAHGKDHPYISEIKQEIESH

[8] = biological target: T1, Histone-arginine methyltransferase CARM1 (Homo sapiens); assay: Inhibition of PRMT4 (unknown origin) assessed as reduction in incorporation of [3H]-labeled methyl group into biotinylated substrate using [3H-SAM] at 50 uM incubated for 1 hr by scintillation proximity assay relative to control; how it was run: as §1
[9] = biological target: Histone-lysine N-methyltransferase 2A (Homo sapiens) (UniProt Q03164); assay: Inhibition of MLL1 (unknown origin) assessed as reduction in incorporation of [3H]-labeled methyl group into biotinylated substrate using [3H-SAM] at 10 uM incubated for 1 hr by scintillation proximity assay; how it was run: as §1
PNT2 = assay: Toxicity in human PNT2 cells assessed as reduction in cell viability up to 20 uM incubated for 3 days by CCK8 assay; assay type: cell-based; conditions: pnt2, 72 h; how it was run: as §2
HEK-293T = assay: Toxicity in HEK293T cells assessed as reduction in cell viability up to 20 uM incubated for 3 days by CCK8 assay; assay type: cell-based; conditions: human, 72 h; how it was run: as §2
Homo sapiens = species on record: Homo sapiens; assay: Selectivity index, ratio of IC50 for human PRMT1 to IC50 for human PRMT6
[10] = biological target: T1, Histone-arginine methyltransferase CARM1 (Homo sapiens); assay: Covalent binding affinity to human PRMT4 assessed as covalent adduct. formation at 300 uM pre-incubated for 1 hr by mass spectrometry; how it was run: as §3
[11] = biological target: DNMT3B-DNMT3L complex (Homo sapiens) (UniProt Q9UBC3+Q9UJW3); assay: Inhibition of DNMT3B/3L (unknown origin) at 10 uM using un-biotinylated Poly(2'-deoxyinosinic-2'-deoxycytidylic acid) substrate using [3H-SAM] incubated for 1 hr by scintillation proximity assay; assay type: protein-complex assay; how it was run: as §1
[12] = biological target: RNA 5'-monophosphate methyltransferase (Homo sapiens) (UniProt Q7Z5W3); assay: Inhibition of BCDIN3D (unknown origin) assessed as reduction in incorporation of [3H]-labeled methyl group into biotinylated substrate using [3H-SAM] at 10 uM incubated for 1 hr by scintillation proximity assay
Chain of RNA 5'-monophosphate methyltransferase (Homo sapiens) (Q7Z5W3 whole entry): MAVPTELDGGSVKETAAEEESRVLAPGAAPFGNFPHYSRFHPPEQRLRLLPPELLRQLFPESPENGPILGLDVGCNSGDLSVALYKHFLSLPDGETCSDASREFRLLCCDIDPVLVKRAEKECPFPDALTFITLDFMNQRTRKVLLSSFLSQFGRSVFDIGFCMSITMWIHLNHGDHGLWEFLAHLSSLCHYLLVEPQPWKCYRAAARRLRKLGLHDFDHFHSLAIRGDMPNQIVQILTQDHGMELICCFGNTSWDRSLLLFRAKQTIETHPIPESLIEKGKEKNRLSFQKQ

[13] = biological target: T2, Histone-arginine methyltransferase CARM1 (Homo sapiens, UniProt Q86X55); assay: Inhibition of human PRMT4 using [3H]SAM as donor and [3H]methylated biotin-labeled peptide as substrate by scintillation proximity assay
T2 sequence (Q86X55 whole entry): T1 sequence (whole entry)
How it was run: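 Compound titrated into the reaction; 1 h enzyme–compound preincubation stated for PRMT6. Methylated peptide captured on streptavidin/scintillant-coated plates and counted (cpm). IC50 from concentration–response, triplicate, mean ± SD.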

[14] = biological target: Histone-lysine N-methyltransferase SUV39H1 (Homo sapiens) (UniProt O43463); assay: Inhibition of SUV39H1 (unknown origin) assessed as reduction in incorporation of [3H]-labeled methyl group into biotinylated substrate using [3H-SAM] at 10 uM incubated for 1 hr by scintillation proximity assay; how it was run: as §1
[15] = biological target: Protein arginine N-methyltransferase 9 (Homo sapiens) (UniProt Q6P2P2); assay: Inhibition of PRMT9 (unknown origin) assessed as reduction in incorporation of [3H]-labeled methyl group into biotinylated substrate using [3H-SAM] at 10 uM incubated for 1 hr by scintillation proximity assay; how it was run: as §1

Chain of Histone-lysine N-methyltransferase EZH2 (Homo sapiens) (Q15910 whole entry, looked up): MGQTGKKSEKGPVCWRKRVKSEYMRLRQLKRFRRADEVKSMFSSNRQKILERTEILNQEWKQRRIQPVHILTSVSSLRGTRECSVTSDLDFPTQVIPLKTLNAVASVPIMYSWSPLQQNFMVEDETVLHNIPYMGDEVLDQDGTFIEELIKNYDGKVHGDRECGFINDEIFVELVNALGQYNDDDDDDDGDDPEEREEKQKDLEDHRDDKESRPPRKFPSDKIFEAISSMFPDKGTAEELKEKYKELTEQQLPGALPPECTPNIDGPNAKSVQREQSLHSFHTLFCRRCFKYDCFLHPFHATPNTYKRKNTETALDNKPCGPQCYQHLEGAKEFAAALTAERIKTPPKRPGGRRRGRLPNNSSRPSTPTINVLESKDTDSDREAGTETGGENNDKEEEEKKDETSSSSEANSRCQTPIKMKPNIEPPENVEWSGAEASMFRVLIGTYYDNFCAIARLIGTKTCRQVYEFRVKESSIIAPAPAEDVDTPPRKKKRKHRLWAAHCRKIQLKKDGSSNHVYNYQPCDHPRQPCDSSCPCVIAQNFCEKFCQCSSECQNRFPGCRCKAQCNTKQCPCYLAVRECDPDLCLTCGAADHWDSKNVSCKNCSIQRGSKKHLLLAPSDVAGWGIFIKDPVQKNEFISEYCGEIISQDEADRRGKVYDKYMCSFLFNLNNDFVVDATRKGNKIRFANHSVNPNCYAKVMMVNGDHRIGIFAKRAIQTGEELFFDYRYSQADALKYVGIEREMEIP

`C=CC(=O)Nc1cccc(-c2c[nH]cc2CN(C)CCN)c1` was tested, and the inhibition [1] was “inactive”, the inhibition [2] was “inactive” and the inhibition [3] was “inactive”. For the same compound, the Activity (MCF7) was “Non-Toxic”, the Activity [4] was “Active” and the IC50 [5] was 100 nM. For the same compound, the inhibition [6] was “inactive”, the inhibition [7] was “inactive” and the inhibition [8] was > 50%. For the same compound, the inhibition [9] was “inactive”, the Activity (PNT2) was “Non-Toxic” and the Activity (HEK-293T) was “Non-Toxic”. The Ratio IC50 (Homo sapiens) was 6, the Activity [10] was “inactive” and the inhibition [11] was “inactive”. The inhibition [12] was “inactive”, the IC50 [13] was 480 nM and the inhibition [14] was “inactive”. For the same compound, the inhibition [15] was “inactive”.
